Experimental data taken from PMC5352984 (Journal of medicinal chemistry, 2017).
Each block holds one compound with its values, some of them ahead of it.

How the values were obtained:
[1] = test system: 29 PKMTs, PRMTs, DNMTs, and RNMTs; experiment: Selectivity assays against a methyltransferase panel; type: biochemical
Method in brief: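 Quenched with 7.5 M guanidine HCl, diluted in 20 mM Tris pH 8.0, FlashPlate counted after 1 h. DOT1L, ASH1L, DNMT3A/3L, DNMT3B/3L: 1 h RT, TCA filter capture, washes, scintillation count. No-compound = 100%, no-enzyme = 0%.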

G9a = target: T1, G9a (Homo sapiens, UniProt Q96KQ7); experiment: G9a scintillation proximity methyltransferase assay; type: biochemical; details: ratio of IC50 versus compound 14
T1 sequence (Q96KQ7 1-1210): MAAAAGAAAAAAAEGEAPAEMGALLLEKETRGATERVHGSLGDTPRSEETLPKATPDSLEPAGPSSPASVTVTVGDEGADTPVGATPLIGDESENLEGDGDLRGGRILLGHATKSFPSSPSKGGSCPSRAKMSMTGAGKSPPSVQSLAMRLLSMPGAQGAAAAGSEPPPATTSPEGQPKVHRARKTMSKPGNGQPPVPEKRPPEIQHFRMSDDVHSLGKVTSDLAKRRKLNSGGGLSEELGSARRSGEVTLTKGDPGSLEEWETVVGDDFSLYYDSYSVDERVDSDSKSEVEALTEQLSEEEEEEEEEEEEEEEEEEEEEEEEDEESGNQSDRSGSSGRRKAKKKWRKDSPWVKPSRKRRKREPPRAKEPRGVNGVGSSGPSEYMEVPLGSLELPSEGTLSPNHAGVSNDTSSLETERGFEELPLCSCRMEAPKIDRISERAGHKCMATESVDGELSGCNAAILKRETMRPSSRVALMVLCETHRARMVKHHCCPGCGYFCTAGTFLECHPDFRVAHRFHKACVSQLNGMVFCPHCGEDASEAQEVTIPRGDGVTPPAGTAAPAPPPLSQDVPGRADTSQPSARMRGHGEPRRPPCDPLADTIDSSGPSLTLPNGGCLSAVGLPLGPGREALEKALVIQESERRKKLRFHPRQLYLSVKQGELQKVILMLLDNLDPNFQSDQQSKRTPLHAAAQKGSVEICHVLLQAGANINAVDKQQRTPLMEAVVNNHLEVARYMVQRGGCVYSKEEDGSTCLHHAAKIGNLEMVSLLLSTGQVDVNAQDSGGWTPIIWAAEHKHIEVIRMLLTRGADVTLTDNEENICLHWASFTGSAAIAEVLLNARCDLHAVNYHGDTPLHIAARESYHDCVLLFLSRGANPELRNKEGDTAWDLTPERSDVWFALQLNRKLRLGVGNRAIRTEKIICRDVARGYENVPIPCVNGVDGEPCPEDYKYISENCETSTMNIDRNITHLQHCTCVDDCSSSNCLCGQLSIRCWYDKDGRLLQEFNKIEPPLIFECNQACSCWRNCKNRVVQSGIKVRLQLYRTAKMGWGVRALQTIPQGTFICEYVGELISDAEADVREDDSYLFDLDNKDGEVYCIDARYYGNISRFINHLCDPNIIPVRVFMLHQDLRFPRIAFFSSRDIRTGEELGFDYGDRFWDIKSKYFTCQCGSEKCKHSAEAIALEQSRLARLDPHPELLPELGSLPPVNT

GLP = details: cited from earlier work

inhibition of 29 methyltransferases ([1]; compound at 10 μM): did not inhibit
SMILES: COc1cc2nc(N3CCOCC3)nc(NC3CCN(C)CC3)c2cc1OC [Compound 4, 6,7-Dimethoxy-N-(1-methylpiperidin-4-yl)-2-morpholinoquinazolin-4-amine]

potency increase for G9a compared with 14 (G9a): 21 fold
SMILES: COc1cc2nc(N3CCCN(C)CC3)nc(NC3CCN(C)CC3)c2cc1OC [Compound 15, 6,7-Dimethoxy-2-(4-methyl-1,4-diazepan-1-yl)-N-(1-methylpiperidin-4-yl)quinazolin-4-amine]

SMILES: COc1cc2nc(N3CCCN(C)CC3)nc(NC3CCN(Cc4ccccc4)CC3)c2cc1OC [Compound 1]
selectivity for GLP over G9a (GLP): 3–5 fold

SMILES: CCCCCCNc1nc(NC2CCN(C)CC2)c2cc(OC)c(OC)cc2n1 [Compound 18, N^2-Hexyl-6,7-dimethoxy-N^4-(1-methylpiperidin-4-yl)quinazoline-2,4-diamine]
inhibition of 29 methyltransferases ([1]; compound at 1 μM): did not inhibit
